Calls of active or inactive are those of the source. The calls are words filed in the database; no cut-off is given here.
Columns and labels:
[1] = biological target: T1, Serine/threonine-protein kinase Nek1 (Homo sapiens) (UniProt Q96PY6); test: Inhibition of NEK1 Lys2 labeling site in human Huh-7 cell lysate at 1 uM by KiNativ Profiling analysis relative to control; type: subcellular
T1 sequence (whole entry): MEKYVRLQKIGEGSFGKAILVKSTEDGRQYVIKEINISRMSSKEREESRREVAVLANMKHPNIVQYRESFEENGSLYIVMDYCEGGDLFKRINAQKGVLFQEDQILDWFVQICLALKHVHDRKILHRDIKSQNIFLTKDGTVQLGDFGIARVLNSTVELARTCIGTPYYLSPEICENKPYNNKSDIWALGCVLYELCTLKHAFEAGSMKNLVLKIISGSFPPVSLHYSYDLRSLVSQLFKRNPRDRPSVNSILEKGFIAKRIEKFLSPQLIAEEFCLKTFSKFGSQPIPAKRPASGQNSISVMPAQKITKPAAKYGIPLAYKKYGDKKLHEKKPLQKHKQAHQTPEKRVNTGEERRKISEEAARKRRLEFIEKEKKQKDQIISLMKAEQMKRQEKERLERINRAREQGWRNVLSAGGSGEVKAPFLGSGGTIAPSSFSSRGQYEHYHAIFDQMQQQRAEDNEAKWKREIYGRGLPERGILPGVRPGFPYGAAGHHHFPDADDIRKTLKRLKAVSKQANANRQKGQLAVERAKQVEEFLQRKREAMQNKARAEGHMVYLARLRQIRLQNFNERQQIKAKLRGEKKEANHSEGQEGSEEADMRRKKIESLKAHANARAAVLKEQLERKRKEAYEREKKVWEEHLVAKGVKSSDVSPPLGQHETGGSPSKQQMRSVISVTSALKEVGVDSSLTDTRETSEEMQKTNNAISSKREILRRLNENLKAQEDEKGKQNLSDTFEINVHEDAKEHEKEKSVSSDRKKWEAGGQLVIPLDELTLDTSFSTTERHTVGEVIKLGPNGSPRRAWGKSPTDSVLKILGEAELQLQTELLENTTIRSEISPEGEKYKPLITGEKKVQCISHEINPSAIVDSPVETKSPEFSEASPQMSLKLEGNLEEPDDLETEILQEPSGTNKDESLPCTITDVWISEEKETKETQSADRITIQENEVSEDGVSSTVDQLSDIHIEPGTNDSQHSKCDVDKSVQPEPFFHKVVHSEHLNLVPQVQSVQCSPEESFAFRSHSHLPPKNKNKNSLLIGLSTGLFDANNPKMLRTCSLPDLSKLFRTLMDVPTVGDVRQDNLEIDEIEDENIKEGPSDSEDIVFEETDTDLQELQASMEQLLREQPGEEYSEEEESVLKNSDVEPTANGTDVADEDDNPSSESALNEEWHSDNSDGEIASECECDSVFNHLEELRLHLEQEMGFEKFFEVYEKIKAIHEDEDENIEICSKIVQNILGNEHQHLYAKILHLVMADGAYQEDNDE

[2] = biological target: Mitogen-activated protein kinase 7 (Homo sapiens) (UniProt Q13164); test: Inhibition of Erk5 Lys2 labeling site in human Huh-7 cell lysate at 1 uM by KiNativ Profiling analysis relative to control; type: subcellular
[3] = biological target: Cyclin-dependent kinase 16 (Homo sapiens) (UniProt Q00536); test: Inhibition of PCTAIRE1 Lys1 labeling site in human A-375 cells at 0.05 uM by KiNativ Profiling analysis relative to control; type: cell-based
[4] = biological target: Cyclin-dependent kinase 11B (Homo sapiens) (UniProt P21127); test: Inhibition of CDC2L1 (unknown origin) at 10 uM by Ambit Kinomescan binding assay relative to control; values are per cent of control
[5] = biological target: Phosphatidylinositol 4-phosphate 3-kinase C2 domain-containing subunit beta (Homo sapiens) (UniProt O00750); test: Inhibition of PIK3C2B (unknown origin) at 10 uM by Ambit Kinomescan binding assay
[6] = biological target: T2, Receptor-interacting serine/threonine-protein kinase 4 (Homo sapiens) (UniProt P57078); test: Inhibition of ANKRD3 Lys1 labeling site in human A-375 cells at 0.05 uM by KiNativ Profiling analysis relative to control; type: cell-based
T2 sequence (whole entry): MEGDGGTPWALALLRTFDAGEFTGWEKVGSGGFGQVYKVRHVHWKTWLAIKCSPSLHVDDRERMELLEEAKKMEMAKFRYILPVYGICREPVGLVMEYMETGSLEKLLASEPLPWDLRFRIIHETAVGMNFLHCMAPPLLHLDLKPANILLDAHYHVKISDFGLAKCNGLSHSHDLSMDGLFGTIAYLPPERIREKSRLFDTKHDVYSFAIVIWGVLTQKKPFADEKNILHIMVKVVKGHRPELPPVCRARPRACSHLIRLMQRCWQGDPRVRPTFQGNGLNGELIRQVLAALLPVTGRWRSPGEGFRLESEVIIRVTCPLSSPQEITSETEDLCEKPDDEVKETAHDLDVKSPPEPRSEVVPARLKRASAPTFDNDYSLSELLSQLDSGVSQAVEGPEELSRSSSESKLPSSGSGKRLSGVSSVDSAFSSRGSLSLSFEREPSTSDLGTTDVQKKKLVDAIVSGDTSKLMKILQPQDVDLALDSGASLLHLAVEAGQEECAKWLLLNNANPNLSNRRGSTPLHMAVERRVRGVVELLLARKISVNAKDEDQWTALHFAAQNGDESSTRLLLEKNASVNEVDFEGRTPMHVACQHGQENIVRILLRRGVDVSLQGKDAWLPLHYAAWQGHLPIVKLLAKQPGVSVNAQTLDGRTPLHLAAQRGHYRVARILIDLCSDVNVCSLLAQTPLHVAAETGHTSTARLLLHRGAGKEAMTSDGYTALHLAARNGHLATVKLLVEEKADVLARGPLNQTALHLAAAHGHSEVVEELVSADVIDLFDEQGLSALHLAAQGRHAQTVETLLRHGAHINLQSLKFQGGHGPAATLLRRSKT

[7] = biological target: RAC-beta serine/threonine-protein kinase (Homo sapiens) (UniProt P31751); test: Inhibition of AKT2 ATP Loop labeling site in human A-375 cells at 5 uM by KiNativ Profiling analysis relative to control; type: cell-based
[8] = biological target: Ribosomal protein S6 kinase alpha-1 (Homo sapiens) (UniProt Q15418); test: Inhibition of RSK1 domain1 Lys2 labeling site harbouring DLKPENILLDEEGHIKLTDFGLSK in human A-375 cells at 5 uM by KiNativ Profiling analysis relative to control; type: cell-based
In short: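 Live A375 melanoma cells treated with compound at 5 or 0.5 μM, then lysed. Lysate kinases were labeled with a lysine-reactive ATP or ADP-biotin probe. Inhibition was read as protection of labeling sites from the probe.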

[9] = biological target: Phosphatidylinositol 4-kinase alpha (Homo sapiens) (UniProt P42356); test: Inhibition of PI4KA ATP labeling site in human A-375 cells at 0.5 uM by KiNativ Profiling analysis relative to control; type: cell-based
[10] = biological target: Tyrosine-protein kinase Fes/Fps (Homo sapiens, UniProt P07332); test: Inhibition of FES (unknown origin) at 1 uM by Ambit Kinomescan binding assay relative to control; values are per cent of control

RAC-beta serine/threonine-protein kinase (Homo sapiens), sequence (P31751 whole entry, the tested form may be a part): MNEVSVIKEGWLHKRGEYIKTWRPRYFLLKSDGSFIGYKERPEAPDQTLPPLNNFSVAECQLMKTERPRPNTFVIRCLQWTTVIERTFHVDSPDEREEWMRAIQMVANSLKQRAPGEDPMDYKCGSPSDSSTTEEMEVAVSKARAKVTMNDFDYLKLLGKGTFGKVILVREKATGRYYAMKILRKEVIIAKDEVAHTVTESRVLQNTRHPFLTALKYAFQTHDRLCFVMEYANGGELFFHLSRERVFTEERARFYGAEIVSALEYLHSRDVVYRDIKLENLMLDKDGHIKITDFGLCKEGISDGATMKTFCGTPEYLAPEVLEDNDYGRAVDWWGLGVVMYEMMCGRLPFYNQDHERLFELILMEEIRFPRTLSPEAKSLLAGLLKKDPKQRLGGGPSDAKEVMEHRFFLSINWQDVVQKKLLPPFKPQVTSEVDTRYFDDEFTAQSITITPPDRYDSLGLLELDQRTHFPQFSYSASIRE
Phosphatidylinositol 4-kinase alpha (Homo sapiens), sequence (P42356 whole entry, looked up): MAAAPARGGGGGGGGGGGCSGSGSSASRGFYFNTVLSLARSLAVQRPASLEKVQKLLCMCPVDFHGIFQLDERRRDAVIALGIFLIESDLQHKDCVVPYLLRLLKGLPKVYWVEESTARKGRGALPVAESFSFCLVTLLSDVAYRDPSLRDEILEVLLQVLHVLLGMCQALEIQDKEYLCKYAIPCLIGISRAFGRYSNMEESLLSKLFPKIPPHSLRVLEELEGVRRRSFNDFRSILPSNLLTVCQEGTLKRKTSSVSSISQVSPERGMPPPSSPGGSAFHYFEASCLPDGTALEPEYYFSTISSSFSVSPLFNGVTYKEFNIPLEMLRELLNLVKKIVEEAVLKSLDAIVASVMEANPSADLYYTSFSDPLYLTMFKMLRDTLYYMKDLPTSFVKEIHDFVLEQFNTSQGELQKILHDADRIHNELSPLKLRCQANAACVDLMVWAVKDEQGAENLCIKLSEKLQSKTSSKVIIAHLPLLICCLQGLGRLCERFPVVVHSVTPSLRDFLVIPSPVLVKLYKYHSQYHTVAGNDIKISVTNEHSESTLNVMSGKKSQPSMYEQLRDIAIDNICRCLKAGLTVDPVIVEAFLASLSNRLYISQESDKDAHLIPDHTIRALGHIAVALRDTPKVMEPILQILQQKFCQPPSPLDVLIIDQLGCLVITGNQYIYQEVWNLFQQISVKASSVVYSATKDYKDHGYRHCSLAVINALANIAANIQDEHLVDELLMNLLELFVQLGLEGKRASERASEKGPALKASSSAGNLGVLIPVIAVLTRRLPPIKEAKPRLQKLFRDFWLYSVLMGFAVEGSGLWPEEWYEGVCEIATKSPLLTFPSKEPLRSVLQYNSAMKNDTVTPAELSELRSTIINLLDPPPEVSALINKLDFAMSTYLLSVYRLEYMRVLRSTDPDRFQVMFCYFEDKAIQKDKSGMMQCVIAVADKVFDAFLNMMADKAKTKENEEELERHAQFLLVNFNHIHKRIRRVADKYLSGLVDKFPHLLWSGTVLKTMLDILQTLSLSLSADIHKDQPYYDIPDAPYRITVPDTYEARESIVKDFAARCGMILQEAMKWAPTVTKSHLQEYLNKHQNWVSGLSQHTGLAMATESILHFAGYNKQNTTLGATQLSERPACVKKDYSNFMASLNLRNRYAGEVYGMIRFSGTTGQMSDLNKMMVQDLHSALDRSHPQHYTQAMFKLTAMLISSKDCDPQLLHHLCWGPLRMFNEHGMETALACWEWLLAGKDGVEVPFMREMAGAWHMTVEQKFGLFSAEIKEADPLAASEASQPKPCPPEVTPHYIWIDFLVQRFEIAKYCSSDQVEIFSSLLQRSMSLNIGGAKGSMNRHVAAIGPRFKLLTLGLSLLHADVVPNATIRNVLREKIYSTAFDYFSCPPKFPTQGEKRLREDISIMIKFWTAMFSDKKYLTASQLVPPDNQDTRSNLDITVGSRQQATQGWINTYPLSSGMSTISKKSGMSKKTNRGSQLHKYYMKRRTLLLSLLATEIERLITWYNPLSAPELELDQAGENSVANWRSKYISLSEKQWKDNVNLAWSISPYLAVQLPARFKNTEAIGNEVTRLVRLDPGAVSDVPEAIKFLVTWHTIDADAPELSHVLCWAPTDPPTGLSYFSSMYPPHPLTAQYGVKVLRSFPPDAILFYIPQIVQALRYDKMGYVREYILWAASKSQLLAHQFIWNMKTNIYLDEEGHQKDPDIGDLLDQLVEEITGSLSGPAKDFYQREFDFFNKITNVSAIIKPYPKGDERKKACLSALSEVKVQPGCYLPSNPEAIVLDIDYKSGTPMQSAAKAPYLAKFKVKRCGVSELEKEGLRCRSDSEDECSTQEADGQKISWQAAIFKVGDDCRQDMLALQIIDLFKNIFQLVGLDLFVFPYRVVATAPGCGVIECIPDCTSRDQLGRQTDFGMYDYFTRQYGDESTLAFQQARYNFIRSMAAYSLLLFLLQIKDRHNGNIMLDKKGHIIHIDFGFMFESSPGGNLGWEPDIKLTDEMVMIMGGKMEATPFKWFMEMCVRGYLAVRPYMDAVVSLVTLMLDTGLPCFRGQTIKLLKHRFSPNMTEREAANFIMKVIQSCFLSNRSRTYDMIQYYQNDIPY
Ribosomal protein S6 kinase alpha-1 (Homo sapiens), sequence (Q15418 whole entry, the tested form may be a part): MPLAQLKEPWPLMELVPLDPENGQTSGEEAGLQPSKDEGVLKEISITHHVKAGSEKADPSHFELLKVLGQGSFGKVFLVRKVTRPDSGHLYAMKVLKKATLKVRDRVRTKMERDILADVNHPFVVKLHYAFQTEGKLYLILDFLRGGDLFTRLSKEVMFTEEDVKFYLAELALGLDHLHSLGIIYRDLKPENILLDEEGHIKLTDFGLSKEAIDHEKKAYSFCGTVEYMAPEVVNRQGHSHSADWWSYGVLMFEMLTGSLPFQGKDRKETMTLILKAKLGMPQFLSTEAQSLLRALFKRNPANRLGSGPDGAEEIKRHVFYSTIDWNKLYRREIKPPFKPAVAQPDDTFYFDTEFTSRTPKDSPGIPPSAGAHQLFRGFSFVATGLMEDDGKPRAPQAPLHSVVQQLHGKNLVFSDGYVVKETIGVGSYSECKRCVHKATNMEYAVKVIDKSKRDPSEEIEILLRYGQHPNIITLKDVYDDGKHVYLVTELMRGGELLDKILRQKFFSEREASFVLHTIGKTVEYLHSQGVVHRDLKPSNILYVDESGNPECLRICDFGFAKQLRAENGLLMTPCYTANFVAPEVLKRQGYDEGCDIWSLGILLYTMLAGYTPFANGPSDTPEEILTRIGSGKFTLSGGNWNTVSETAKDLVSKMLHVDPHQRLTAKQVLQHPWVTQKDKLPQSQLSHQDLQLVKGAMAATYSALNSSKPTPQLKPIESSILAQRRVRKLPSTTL
Phosphatidylinositol 4-phosphate 3-kinase C2 domain-containing subunit beta (Homo sapiens), sequence (O00750 whole entry, the tested form may be a part): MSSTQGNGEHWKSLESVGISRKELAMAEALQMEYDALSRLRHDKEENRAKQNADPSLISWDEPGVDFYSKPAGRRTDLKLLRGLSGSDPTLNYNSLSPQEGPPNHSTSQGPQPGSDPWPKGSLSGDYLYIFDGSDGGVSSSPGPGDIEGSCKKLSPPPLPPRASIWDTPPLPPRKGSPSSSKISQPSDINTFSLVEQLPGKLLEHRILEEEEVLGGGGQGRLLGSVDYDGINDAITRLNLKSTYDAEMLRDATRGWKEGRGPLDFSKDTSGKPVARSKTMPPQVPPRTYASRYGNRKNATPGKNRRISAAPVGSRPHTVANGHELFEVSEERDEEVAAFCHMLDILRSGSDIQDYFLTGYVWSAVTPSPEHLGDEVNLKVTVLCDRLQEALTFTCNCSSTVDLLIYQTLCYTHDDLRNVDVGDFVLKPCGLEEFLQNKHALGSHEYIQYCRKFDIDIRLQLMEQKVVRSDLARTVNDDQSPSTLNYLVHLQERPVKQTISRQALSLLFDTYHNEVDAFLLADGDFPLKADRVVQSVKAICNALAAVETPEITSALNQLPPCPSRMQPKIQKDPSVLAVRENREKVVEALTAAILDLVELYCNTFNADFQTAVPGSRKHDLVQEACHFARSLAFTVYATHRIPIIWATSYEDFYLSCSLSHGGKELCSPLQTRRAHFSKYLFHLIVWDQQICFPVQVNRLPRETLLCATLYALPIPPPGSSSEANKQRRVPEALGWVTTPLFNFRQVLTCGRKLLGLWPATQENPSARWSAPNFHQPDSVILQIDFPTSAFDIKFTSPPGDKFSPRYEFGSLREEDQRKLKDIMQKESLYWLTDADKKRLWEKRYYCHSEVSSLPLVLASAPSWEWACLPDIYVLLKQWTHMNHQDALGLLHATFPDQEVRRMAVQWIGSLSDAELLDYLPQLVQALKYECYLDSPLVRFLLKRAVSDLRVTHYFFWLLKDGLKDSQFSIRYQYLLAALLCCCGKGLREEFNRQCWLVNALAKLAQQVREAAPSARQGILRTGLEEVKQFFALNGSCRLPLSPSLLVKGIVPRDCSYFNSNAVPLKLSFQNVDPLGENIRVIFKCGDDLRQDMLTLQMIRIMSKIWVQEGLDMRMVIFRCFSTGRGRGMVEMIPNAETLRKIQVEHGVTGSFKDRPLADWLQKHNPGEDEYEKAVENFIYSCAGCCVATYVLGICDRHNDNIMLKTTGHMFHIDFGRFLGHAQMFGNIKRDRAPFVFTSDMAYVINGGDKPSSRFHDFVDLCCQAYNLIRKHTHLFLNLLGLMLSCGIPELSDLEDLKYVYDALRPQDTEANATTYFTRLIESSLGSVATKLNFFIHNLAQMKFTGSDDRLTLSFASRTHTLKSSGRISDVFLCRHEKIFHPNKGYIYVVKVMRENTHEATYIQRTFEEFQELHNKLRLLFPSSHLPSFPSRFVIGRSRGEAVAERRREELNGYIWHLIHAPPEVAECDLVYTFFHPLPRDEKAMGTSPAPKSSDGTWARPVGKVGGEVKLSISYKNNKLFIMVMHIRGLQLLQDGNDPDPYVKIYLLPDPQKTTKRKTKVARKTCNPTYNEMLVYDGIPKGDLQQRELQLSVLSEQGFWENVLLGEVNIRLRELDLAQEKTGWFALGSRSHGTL

Structure (SMILES): CNc1cc(Oc2cc(C(=O)Nc3cc(N4CCN(C)CC4)cc(C(F)(F)F)c3)ccc2C)ncn1
- inhibition [1]: -1.1%
- inhibition [2]: -6.5%

Structure (SMILES): CCN1CCN(Cc2ccc(NC(=O)c3ccc(C)c(Oc4ccnc5[nH]ccc45)c3)cc2C(F)(F)F)CC1
- inhibition [3]: 31.9%
- percent of control [4]: 0.35%
- inhibition [5]: inactive
- inhibition [6]: 32.4%

Structure (SMILES): CCN1CCN(Cc2ccc(NC(=O)c3ccc(C)c(/C=C/c4cnc5[nH]ccc5c4OC)c3)cc2C(F)(F)F)CC1
- inhibition [7]: 13.3%
- inhibition [8]: -4.9%
- inhibition [9]: -8%
- residual activity [10]: 6.8%
